Experimental findings from ChEMBL document CHEMBL1212837, “Benzo[b]thiophene-6-carboxamide 1,1-dioxides: inhibitors of human cancer cell growth at nanomolar concentrations” (2010) are described below.

The subject of experiment [1] is CCRF-CEM. The experiment in a line: Cell cycle arrest in human CCRF-CEM cells assessed as accumulation at S phase after 24 hrs using propidium iodide staining by flow cytometry. Type of experiment: functional, cell-based. Summed up: (§1)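 CCRF-CEM cells were seeded at 10⁶ cells/ml in complete medium and exposed to 2.5 µM for 24 h. Cells were pelleted (700 g, 6 min, 4 °C), washed in PBS and fixed in 70% ethanol at 4 °C for 20 min. They were then stained with PI (50 µg/ml) plus RNase at 37 °C for 30 min. DNA content was read by flow cytometry on 10,000 events to give phase percentages. Six independent experiments, duplicate wells, mean SD.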
Background: Flow cytometry measures light scatter and fluorescence of single cells or particles in a stream.

The nature of experiment [2]: Cytotoxicity against human HTB-54 cells after 72 hrs by MTT assay. The following applies: HTB-54, 72 h. Type of experiment: functional. The procedure, abridged: (§2)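 Cells were grown in medium with 10% fetal calf serum, 2 mM L-glutamine, penicillin/streptomycin and 10 mM HEPES (pH 7.4). Compounds were made up as a 0.1 M DMSO stock and serially diluted in medium to five doses between 0.01 and 100. Exposure was 72 h at 37 °C in humidified 5% CO₂. Read-out was MTT colorimetric, giving GI50 as the concentration reducing growth by 50%.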
(Tetrazolium dyes change colour on reduction, which living cells bring about.)

Experiment [3] relates to HeLa. Kind of experiment: Cytotoxicity against human HeLa cells after 72 hrs by MTT assay. The format is functional. Summed up: as §2
Experiment [4] relates to HT-29. Kind of experiment: Cytotoxicity against human HT-29 cells after 72 hrs by MTT assay. The following applies: HT-29, 72 h. The format is functional. Summed up:
as §2

Experiment [5] relates to K562. The experiment in a line: Cytotoxicity against human K562 cells after 72 hrs by MTT assay. The format is functional. The following applies: K562, 72 h. Summed up: as §2
The subject of experiment [6] is CCRF-CEM. The experiment in a line: Cytotoxicity against human CCRF-CEM cells after 72 hrs by MTT assay. Type of experiment: functional. The procedure, abridged: as §2
In experiment [7] the test system is CCRF-CEM. Kind of experiment: Cell cycle arrest in human CCRF-CEM cells assessed as accumulation at S phase at 2.5 uM using propidium iodide staining by flow cytometry. The following applies: TDE = time-dependent effect. Type of experiment: functional, cell-based. The procedure, abridged:
as §1

The nature of experiment [8]: Cytotoxicity against human MEL-AC cells after 72 hrs by MTT assay. The format is functional. Summed up: as §2
In experiment [9] the test system is CCRF-CEM. Kind of experiment: Cell cycle arrest in human CCRF-CEM cells assessed as accumulation at S phase at 2.5 uM after 24 hrs using propidium iodide staining by flow cytometry. Type of experiment: functional, cell-based. Summed up: as §1
Experiment [10] deals with CCRF-CEM. Kind of experiment: Induction of increase in ROS level in human CCRF-CEM cells at 2.5 uM after 24 hrs using CM-H2DCFDA fluorescent probe by flow cytometry. Type of experiment: functional, cell-based. Summed up:
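CCRF-CEM cells at 1×10⁶ cells/ml were cultured with or without 2.5 µM for 24 h. Cells (2×10⁶) were then loaded with 1 µM CM-H₂DCFDA for 60 min at 37 °C and fluorescence was read by flow cytometry. Results are expressed as fold over untreated cells, with 4-HPR as the positive control. Two independent experiments, triplicate wells, mean SD.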

The subject of experiment [11] is CCRF-CEM. The experiment in a line: Induction of apoptosis in human CCRF-CEM cells at 2.5 uM after 24 hrs using V-FITC and propidium iodide staining by flow cytometry in presence of N-acetyl-cysteine.
Experiment [12] concerns CCRF-CEM. Kind of experiment: Cell cycle arrest in human CCRF-CEM cells assessed as reduction of cell accumulation at G0/G1 phase at 2.5 uM after 24 hrs using propidium iodide staining by flow cytometry. Type of experiment: functional, cell-based. Summed up: as §1
Experiment [13] has as its system CCRF-CEM. The experiment in a line: Cell cycle arrest in human CCRF-CEM cells assessed as accumulation at sub-G1 phase at 2.5 uM after 24 hrs using propidium iodide staining by flow cytometry. The format is functional, cell-based. Summed up: as §1
Experiment [14] relates to CCRF-CEM. Kind of experiment: Induction of apoptosis in human CCRF-CEM cells at 6 uM after 12 hrs using V-FITC and propidium iodide staining by flow cytometry. Type of experiment: functional. Summed up: (§3)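 CCRF-CEM cells were incubated with compound for 12 to 48 h. Cells (5×10⁵) were pelleted, washed in PBS and stained with annexin V-FITC plus propidium iodide for 15 min at 4 °C in the dark. Phosphatidylserine-exposing (apoptotic) cells were counted by flow cytometry. Five independent experiments, duplicate wells, mean SD.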

In experiment [15] the test system is CCRF-CEM. The experiment in a line: Induction of apoptosis in human CCRF-CEM cells at 6 uM after 48 hrs using V-FITC and propidium iodide staining by flow cytometry. The format is functional. The procedure, abridged: as §3

Active and inactive are the calls of the source. The rule behind the calls is not given here.

By GI50 is commonly meant the concentration that inhibits growth by half. Low readings indicate more potent growth inhibition, high ones less potent growth inhibition.

On to `CCCCNC(=O)c1ccc2c(c1)S(=O)(=O)C=C2`, for which the Activity result in experiment [1] was “Dose-dependent effect”; in experiment [7], “tde”. Besides, the GI50 in [2] was found to be 90 nM; in [3], 80 nM; in experiment [4] it was 2320 nM; in experiment [5], 2730 nM; in [6], 280 nM; in experiment [8] it was 1420 nM.
On to `O=S1(=O)C=Cc2ccc(O)cc21`, for which the values for the Activity entry in experiment [1] and in [7] were “Dose-dependent effect” and “tde”, respectively. Also, the GI50 in [2] was 7530 nM; in experiment [4], 2040 nM; in experiment [5], 51100 nM; in experiment [6], 19200 nM; in experiment [8], 24000 nM.
`NS(=O)(=O)c1ccc2c(c1)S(=O)(=O)C=C2`: the Activity result is “Dose-dependent effect” in [1] and “tde” in experiment [7]. Besides, the GI50 in [2] came out at 5890 nM; in [3], 2210 nM; in [4], 8550 nM; in experiment [5], 29400 nM; in [6] it was 2860 nM; in experiment [8], 7140 nM.
With `O=S1(=O)C=Cc2ccc(S(=O)(=O)NCc3ccccc3)cc21`, the Activity entry in [1] is “Dose-dependent effect”; in experiment [7] it was “tde”. For the same compound, the GI50 amounted to 700 nM in [2]; 10 nM in [3]; 840 nM in [4]; 720 nM in experiment [5]; 330 nM in [6]; 400 nM in experiment [8].
In the case of `COc1ccc(CCNS(=O)(=O)c2ccc3c(c2)S(=O)(=O)C=C3)cc1`, the Activity entry in [1] is “Dose-dependent effect”; in [7], “tde”. Also, the GI50 in experiment [2] turned out to be 620 nM; in experiment [3] it was 120 nM; in experiment [4] it was 220 nM; in experiment [5] it was 6 nM; in [6], 5 nM; in experiment [8] it was 1930 nM.
Regarding `COc1ccc(NC(=O)c2ccc3c(c2)S(=O)(=O)C=C3)cc1`, the Activity result in experiment [1] is “Dose-dependent effect”; in experiment [7] it was “tde”; in [14], 30.4%; in [15] it was 83%. Further, the GI50 was found to be 2 nM in [2]; 3 nM in experiment [3]; 350 nM in experiment [4]; 47 nM in experiment [5]; 4 nM in experiment [6]; 760 nM in experiment [8]. Also, the outcome in experiment [9], in experiment [10], in [11], in experiment [12] and in experiment [13] was Active.
Consider `CN(Cc1ccccc1)S(=O)(=O)c1ccc2c(c1)S(=O)(=O)C=C2`, for which the Activity entry was “Dose-dependent effect” in experiment [1] and “tde” in experiment [7]. For the same compound, the GI50 in [2] turned out to be 400 nM; in [3], 10 nM; in [4], 35000 nM; in experiment [5], 38100 nM; in experiment [6] it was 630 nM; in [8], 2300 nM.
`COc1ccc(CCNC(=O)c2ccc3c(c2)S(=O)(=O)C=C3)cc1`: the Activity result in [1] is “Dose-dependent effect”; in experiment [7] it was “tde”. Besides, the GI50 in experiment [2] is 640 nM; in experiment [3] it was 40 nM; in experiment [4] it was 2080 nM; in [5], 2660 nM; in experiment [6], 730 nM; in experiment [8], 1320 nM.
On to `NC(=O)c1ccc2c(c1)S(=O)(=O)C=C2`, for which the Activity result in [1] is “Dose-dependent effect”; in experiment [7], “tde”. Further, the GI50 was determined as 220 nM in experiment [2]; 650 nM in experiment [3]; 5190 nM in experiment [4]; 7850 nM in experiment [5]; 3550 nM in experiment [6]; 3520 nM in [8].
